Measurements from different studies.
Protocols differ between the studies behind these lines.
Observed: cell growth or viability

SMILES | cell line | test | conditions | IC50 [µM]
CC[C@H](C)[C@H](NC(=O)[C@H](CCCCN)NC(=O)[C@H](CCCCN)NC(=O)[C@H](CC(C)C)NC(=O)[C@H](CC(C)C)NC(=O)[C@H](CCCCN)NC(=O)[C@H](CCCCN)NC(=O)[C@H](CC(C)C)NC(=O)[C@H](CCCCN)NC(=O)[C@H](CCCCN)NC(=O)[C@@H](N)CC(C)C)C(=O)N[C@@H](CCCCN)C(=O)N[C@@H](CCCNC(=N)N)C(N)=O | A549 | MTT | 24 h | > 500
N.N.[Cl][Pt][Cl] | A549 | MTT | 48 h | 15.8
N.N.[Cl][Pt][Cl] | WSU-NHL | ATP luminescence | 72 h | 1.18
CC(C)C[C@H](NC(=O)[C@@H](N)CCCNC(=N)N)C(=O)N[C@@H](CCCNC(=N)N)C(=O)N[C@@H](CCCCN)C(=O)N[C@@H](Cc1ccccc1)C(=O)N[C@@H](CCCNC(=N)N)C(=O)N[C@@H](CCCNC(=N)N)C(=O)N[C@@H](CCCNC(=N)N)C(=O)N[C@@H](Cc1ccccc1)C(=O)N[C@@H](CCCNC(=N)N)C(=O)N[C@@H](CCCCN)C(=O)N[C@@H](CCC(=O)O)C(=O)NCC(N)=O | A549 | MTT | 24 h | > 500
CC[C@H](C)[C@H](NC(=O)CN)C(=O)NCC(=O)N[C@@H](C)C(=O)N[C@H](C(=O)N[C@@H](CC(C)C)C(=O)N[C@@H](CCCCN)C(=O)N[C@H](C(=O)N[C@@H](CC(C)C)C(=O)N[C@H](C(=O)N[C@H](C(=O)NCC(=O)N[C@@H](CC(C)C)C(=O)N1CCC[C@H]1C(=O)N[C@@H](C)C(=O)N[C@@H](CC(C)C)C(=O)N[C@H](C(=O)N[C@@H](CO)C(=O)N[C@@H](Cc1c[nH]c2ccccc12)C(=O)N[C@H](C(=O)N[C@@H](CCCCN)C(=O)N[C@@H](CCCNC(=N)N)C(=O)N[C@@H](CCCCN)C(=O)N[C@@H](CCCNC(=N)N)C(=O)N[C@@H](CCC(N)=O)C(=O)N[C@@H](CCC(N)=O)C(N)=O)[C@@H](C)CC)[C@@H](C)CC)[C@@H](C)O)[C@@H](C)O)C(C)C)C(C)C | IPEC-J2 | MTT | 24 h | 8.58
N.N.[Cl][Pt][Cl] | NIH3T3 |  | 96 h | 6.78
COc1cc(C(=O)c2nc(-c3cccc4c3ccn4C)c[nH]2)cc(OC)c1OC | PC-3 | MTS | 72 h | 0.0127
CC(=N)S | NIH3T3 |  | 96 h, 3D culture | 332
CC[C@@]1(O)C(=O)OCc2c1cc1n(c2=O)Cc2cc3ccccc3nc2-1 | U-251 | SRB | 48 h | 0.064
CC[C@H](C)[C@H](NC(=O)[C@H](CCCNC(=N)N)NC(=O)CNC(=O)[C@H](CCCCN)NC(=O)[C@H](CCCNC(=N)N)NC(=O)[C@H](CCCNC(=N)N)NC(=O)[C@H](CC(C)C)NC(=O)[C@H](CCC(N)=O)NC(=O)CNC(=O)[C@H](CCCCN)NC(=O)[C@@H](N)CCSC)C(=O)N[C@@H](CCCNC(=N)N)C(N)=O | A549 | MTT | 24 h | > 500
COc1cc(C(=O)c2nc(-c3c[nH]c4ccccc34)c[nH]2)cc(OC)c1OC | PC-3 | MTS | 72 h | 0.0711
COc1c(C)c2c(c(O)c1C/C=C(\C)CCC(=O)O)C(=O)OC2 | JIMT-1 |  |  | 1.15
CC(C)C[C@H](NC(=O)[C@H](CCCCN)NC(=O)[C@H](Cc1c[nH]c2ccccc12)NC(=O)[C@H](CCCNC(=N)N)NC(=O)[C@H](CCCCN)NC(=O)[C@H](CC(C)C)NC(=O)[C@H](Cc1ccccc1)NC(=O)[C@H](CCCCN)NC(=O)[C@H](CCCCN)NC(=O)[C@H](CC(C)C)NC(=O)[C@H](CC(C)C)NC(=O)[C@H](CCCCN)NC(=O)[C@@H](N)CO)C(N)=O | A549 | MTT | 24 h | 26
COc1cc(C(=O)c2nc(-c3ccc4[nH]ccc4c3)c[nH]2)cc(OC)c1OC | PC-3 | MTS | 72 h | 0.0277
O=C1CCP(c2ccccc2)CC1 | PC-3 | MTT | 72 h | 84.2
